# Most compounds without a hit are left out; they make up all but 4.5% or so of the library.
# TAAR1 ag – agonists of human TAAR1. CHO RD-HGA16 TAAR1, Fluo-8 calcium fluorescence; vehicle wells 0%, saturating PEA agonist 100%. activation, % at 3 µM. 360,000 compounds, 0.99% hits;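 active means activation above the mean activation of all test compounds in the run plus 3 SD, cut at about 38% in these data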
# Target sequence (Q96RJ0 whole entry, looked up): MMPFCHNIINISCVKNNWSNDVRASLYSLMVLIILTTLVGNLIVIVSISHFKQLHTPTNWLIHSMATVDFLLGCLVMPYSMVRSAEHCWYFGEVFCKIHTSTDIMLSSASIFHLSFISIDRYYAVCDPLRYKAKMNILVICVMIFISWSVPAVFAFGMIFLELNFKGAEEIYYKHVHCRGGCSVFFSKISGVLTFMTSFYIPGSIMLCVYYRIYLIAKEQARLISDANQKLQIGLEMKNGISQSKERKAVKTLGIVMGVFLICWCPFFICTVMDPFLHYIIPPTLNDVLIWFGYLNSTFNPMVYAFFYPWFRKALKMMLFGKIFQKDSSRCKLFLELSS
#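 Test system: RD-HGA16 (CHO) cells co-expressing Gα16 and hTAAR1 | Doses: Single dose, 3 µM | Schedule: 17-24 h seeding, 75 min 37 °C dye, 30 min RT | Evaluation: % activation from peak over basal fluorescence ratio, DMSO-to-PEA scaled | Technique: Kinetic Fluo-8 calcium fluorescence | Benchmarks: Low control DMSO, high control PEA (EC100)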
# OX1R antag-1 – blocks the human orexin 1 receptor; AID 434989; 330,000 compounds, 0.43% hits; O43613; CHO/OX1R cells, Fluo-8 calcium fluorescence, orexin A; inhibition, % at 5 µM;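 active means inhibition above its plate's threshold, mean inhibition of all tested compounds on the plate plus 3 SD, cut at about 37% in these data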;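 further: 0% = orexin A challenge wells and 100% = SB-334867-A antagonist wells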
# CHO parental Ca – signal in parental CHO cells, OX1R antagonist counter-screen; inhibition, % at 5.6 µM; 330,000 compounds, 0.63% hits; AID 463079; parental CHO-K1, ATP-induced calcium, Fluo-8 fluorescence;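 active means inhibition above that plate's mean sample inhibition plus 3 SD, cut at about 26% in these data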;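 further: 0% = ATP-challenged DMSO wells and 100% = DMSO wells without ATP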
#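 Material: parental CHO cells / Compound: single nominal dose of 5.6 µM per compound / Signal: Fluo-8 fluorescence / Replicates: singlicate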
# OX1R antag-2 – blocks the human orexin 1 receptor; O43613; OX1R-expressing cells, FRET antagonist read-out; inhibition, % at 6.6 µM; 330,000 compounds, 1.8% hits; in the data active means inhibition mostly above about 38%, no sharp cut-off; inactive means mostly below about 40%;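 further: 0% = agonist challenge alone and 100% = reference antagonist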
# GPR7 antag – antagonists of human GPR7 (neuropeptides B/W receptor 1). GPR7-expressing cells, fluorescence antagonist assay. inhibition, % at 4.4 µM. 290,000 compounds, 1.1% hits. AID 1861; in the data active means inhibition above about 16%, passing the limit was not always enough;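 further: cells stimulated with the agonist NPW; 0% = agonist with vehicle and 100% = vehicle without agonist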
# Target sequence (P48145 whole entry, looked up): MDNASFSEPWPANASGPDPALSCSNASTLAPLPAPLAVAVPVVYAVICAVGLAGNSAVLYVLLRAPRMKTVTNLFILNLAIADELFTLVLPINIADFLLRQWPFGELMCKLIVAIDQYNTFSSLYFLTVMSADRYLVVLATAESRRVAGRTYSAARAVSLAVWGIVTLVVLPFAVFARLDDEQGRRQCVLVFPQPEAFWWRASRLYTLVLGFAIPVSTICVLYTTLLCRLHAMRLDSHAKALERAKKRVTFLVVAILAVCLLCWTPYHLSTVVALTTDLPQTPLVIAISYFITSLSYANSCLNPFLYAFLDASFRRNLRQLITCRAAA
# TAAR1 antag – human TAAR1 antagonism | CHO RD-HGA16 TAAR1, Fluo-8 calcium fluorescence, antagonist | 360,000 compounds, 1.5% hits | inhibition, % at 3 µM;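 active means inhibition above a per-plate cutoff, the mean inhibition of test compounds on that plate plus 3 SD, cut at about 49% in these data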;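 further: 0% = DMSO plus EC80 beta-PEA response and 100% = DMSO alone without agonist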
#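 Test system: CHO RD-HGA16 cells bearing hTAAR1 | Reagent: β-PEA, EC80 | Compound dosing: 3 µM, single point | Schedule: Dye loading 75 min at 37 °C, then 30 min room temperature | Signal: Calcium fluorescence with Fluo-8 | Evaluation: Percent inhibition of PEA-evoked calcium signal, max/basal emission ratio | Control set: DMSO-only wells and EC80 β-PEA-stimulated wells | Repeats: Singlicate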
# GPR7 antag conf – human GPR7 antagonism, confirmation assay | shares compounds with GPR7 antag | GPR7-expressing cells, calcium fluorescence antagonist mode | inhibition, % at 4.4 µM | 2,400 compounds, 52% hits | AID 1952; in the data active means inhibition above about 24%;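 further: stimulated with the GPR7 agonist NPW; 0% = agonist plus vehicle and 100% = vehicle alone without agonist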
# MCHR1 antagonist – antagonizes human MCHR1, a GPR7 antagonist counter-screen. shares compounds with GPR7 antag. MCHR1-expressing cells, fluorescence antagonist assay. inhibition, % at 4.4 µM. 2,400 compounds, 62% hits. AID 2148; in the data active means inhibition above about 22%;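 further: 0% = vehicle with agonist and 100% = vehicle without agonist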
# * = called active by the depositor; · = not tested or not shown.
SMILES,TAAR1 ag,OX1R antag-1,CHO parental Ca,OX1R antag-2,GPR7 antag,TAAR1 antag,GPR7 antag conf,MCHR1 antagonist
O=P(c1ccccc1)(c1ccccc1)C1CCCO1 (stereo unspecified),3.6,2.9,-5.5,8.6,42.5*,8.0,-5.0,-11.3
Cc1cc(C)cc(NC(=O)CN2C(=O)NC(C)(c3ccccc3)C2=O)c1 (stereo unspecified),8.1,-10.4,-24.2,12.8,-6.2,7.7,·,·
CCOC(=O)c1c(C)[nH]c(C)c1C(=O)CSc1nc2ccccc2c(=O)n1-c1ccc(C)cc1,1.8,-12.9,-15.4,14.9,-12.9,0.6,·,·
COc1ccc(NC(=O)CSc2n[nH]c(C)c2[N+](=O)[O-])cc1,6.3,-9.8,10.3,10.2,22.3*,-20.4,9.4,8.8
Cc1ccc(C(C2=C(O)CC(C)(C)CC2=O)C2C(=O)CC(C)(C)CC2=O)s1 (stereo unspecified),34.9,-6.5,-24.5,16.5,-12.5,-11.2,·,·
COc1ccc(N(C)S(=O)(=O)c2cccc(C(=O)NC3CCC(C)CC3)c2)cc1 (stereo unspecified),8.6,-39.9,-25.0,6.0,40.0*,18.3,36.4*,48.0*
COC(=O)c1nc2nc(C)cc(=O)n2[nH]1,0.8,-5.6,-2.0,6.4,16.9,-11.2,·,·
O=C(CSc1ccc([N+](=O)[O-])cn1)Nc1cc(C(F)(F)F)ccc1N1CCOCC1,2.9,-18.1,-2.5,27.3,12.4,-8.6,·,·
COC(=O)c1cc(NC(=O)Nc2cccc(Cl)c2)ccc1Cl,10.4,46.5*,13.8,50.4*,32.8*,60.5*,51.6*,77.3*
CCc1nc2ccc(C(=O)NCCOc3ccc(OC)cc3)cn2c1N(C)Cc1nccn1C,0.2,·,·,·,·,5.8,·,·
O=C(Nc1ccccc1)Nc1cccc2ccccc12,3.0,-28.8,-5.6,21.4,36.9*,-7.2,5.4,22.0*
CC(C)c1ccc(NC(=O)CCNS(=O)(=O)c2cccc3nsnc23)cc1,7.2,-3.6,-9.2,13.9,-8.8,13.3,·,·
CC1(Oc2ccc3ccccc3c2)CCN(Cc2ccc(OC(F)(F)F)cc2)C1 (stereo unspecified),-0.9,·,·,·,·,-15.9,·,·
N#Cc1nc(COc2ccccc2)oc1N1CCN(Cc2ccccc2)CC1,7.3,-26.1,-12.5,16.1,25.9*,7.0,33.3*,52.5*
CC(C)[C@H](NC(N)=O)C(=O)Nc1ccc(F)c(Cl)c1,1.3,3.9,-10.7,12.5,22.3*,-17.9,3.1,13.9
CSc1nnc(-c2ccccc2Cl)n1N,15.5,-10.9,5.9,8.5,24.0*,6.7,-10.4,-2.7
CCCCNc1nc2ccccc2n1CC(=O)Nc1c(C)cccc1CC,-0.1,-30.1,-20.4,19.7,33.2*,-6.3,31.7*,20.7
Cc1ccc(CS(=O)(=O)Cc2ccc(C(=O)NC3CC3)o2)cc1,5.3,5.8,17.7,3.5,-8.9,-20.4,·,·
N#Cc1c(NCCN)nc(NCc2ccccc2)c2c1CCN(Cc1ccccc1)C2,·,·,·,·,7.5,·,·,·
O=C(NCCCC1CCCC1)C1CCC(=O)N(Cc2ccc(Cl)cc2)C1 (stereo unspecified),-1.7,-39.8,-28.5,13.1,28.1*,-32.8,3.6,-5.8
Cc1ccc(S(=O)(=O)N2CCOC23CCN(C(=O)C(=O)NCCC(C)C)CC3)cc1,5.6,-17.6,17.7,22.4,·,-16.7,·,·
COc1ccc(Nc2nnc(-c3ccc(O)cc3)c3ccccc23)cc1,15.4,-7.0,6.0,14.4,61.0*,-5.0,70.7*,74.2*
CN1CCC(N(C)CC(=O)Nc2ccc3c(c2)OC(F)(F)O3)CC1,1.4,-1.4,0.8,12.9,-7.1,-17.9,·,·
O=C(O)c1cccc(NC(=S)N/N=C/c2ccccc2OCc2cccc(Br)c2)c1,-0.9,·,·,·,8.5,-12.0,·,·
Cc1cc(NC(=O)COC(=O)c2oc3c(Cl)cccc3c2C)no1,-2.3,5.7,-10.8,5.3,27.1*,-1.6,22.1,36.6*
SMILES,TAAR1 ag,OX1R antag-1,CHO parental Ca,OX1R antag-2,GPR7 antag,TAAR1 antag,GPR7 antag conf,MCHR1 antagonist
CN1CCC(N(C)CC(=O)Nc2cccc(Oc3ccccc3)c2)CC1,16.3,-4.9,-1.7,14.7,27.5*,11.4,2.9,6.7
Cc1cc(N2CCOCC2)nc(NCc2ccccc2)n1,49.2*,10.8,-0.8,13.6,23.0*,40.9,60.5*,71.7*
CCn1cc(C(=O)NCC2CCCO2)c(=O)c2cc(S(=O)(=O)N(C)C)ccc21 (stereo unspecified),0.8,2.8,0.7,1.1,-13.2,-26.0,·,·
COc1ccc(N(C)S(=O)(=O)c2cccc(C(=O)N(C)Cc3ccc(C)o3)c2)cc1,9.4,-1.9,-20.1,3.7,24.6*,4.3,30.6*,25.6*
CC(C)C[C@H]1CN=C(Nc2ccccc2)N1CCCCc1ccccc1,42.4*,-13.0,-15.2,5.0,39.2*,-4.4,38.5*,26.9*
Cc1ccc2nc(N(CCCN(C)C)C(=O)c3ccc(S(=O)(=O)N4CCc5ccccc5C4)cc3)sc2c1,45.1*,-19.3,-14.9,11.7,31.5*,7.4,44.3*,33.2*
CC(C)CCNC(=O)C1CCN(S(=O)(=O)c2ccc3c(c2)CC(C)N3C(=O)C2CC2)CC1 (stereo unspecified),-0.2,-38.4,-18.7,9.7,25.1*,5.3,-8.8,17.6
CCC(C)Sc1ccc(-c2nc3ccc(Cl)cn3c2NCc2ccccc2)cc1 (stereo unspecified),3.5,0.7,-20.8,16.7,·,22.0,·,·
CC(C)(C)NC(=O)C(c1cc2ccccc2o1)n1c(-c2ccc(-c3ccccc3)cc2)nc2ccccc21 (stereo unspecified),2.2,·,·,·,·,-47.3,·,·
COc1ccc(-c2cc(C(=O)NCC(c3ccccc3)N(C)C)c3ccccc3n2)cc1OC (stereo unspecified),12.0,-32.5,-18.5,6.7,-18.1,26.7,·,·
COc1ccccc1CCn1cnc(-c2cccc(F)c2)c1C(C)C,14.1,·,·,·,·,40.2,·,·
Cc1ccc(OCc2nc(C#N)c(N3CCN(Cc4ccccc4)CC3)o2)cc1,3.1,-22.0,-11.6,32.2,43.2*,18.1,44.1*,51.2*
CSC[C@H]1CN(Cc2cccnc2)C(=O)[C@@H]1CC(=O)Nc1ccc(Br)cc1,0.6,·,·,·,·,-27.8,·,·
COc1cccc(N2CCc3c(C)nc4ccc(Cl)cc4c32)c1,16.8,·,·,·,35.6*,-63.1,33.4*,33.8*
Cc1cc(SCc2ccc([N+](=O)[O-])cc2)nc(=O)[nH]1,0.5,10.1,-12.2,17.4,26.2*,-2.6,4.0,3.6
